Measurements collected from several papers.
ABL1 F317L: Tyrosine-protein kinase ABL1 (ABL1, Homo sapiens, UniProt P00519, F317L)

| Compound | target | assay | conditions | quantity | result |
| --- | --- | --- | --- | --- | --- |
| C[C@H]1CC[C@H](n2c3cnccc3c3cnc(Nc4ccc5c(n4)CCN(C(=O)CO)C5)nc32)CC1 | Tyrosine-protein kinase ABL1, non-phosphorylated (ABL1, Homo sapiens, UniProt P00519) | binding, competition with immobilised ligand | 1 µM | remaining binding | 56% |
| CO[C@@H]1[C@H](N(C)C(=O)c2ccccc2)C[C@H]2O[C@]1(C)n1c3ccccc3c3c4c(c5c6ccccc6n2c5c31)C(=O)NC4 | Tyrosine-protein kinase ABL1, non-phosphorylated (ABL1, Homo sapiens, UniProt P00519, Q252H) | enzyme activity, inhibitor | 1 µM | inhibition | 0% |
| CN1CCN(C(=O)c2ccc(NC(=O)Nc3ccc(N(C)c4ccnc(Nc5ccc(CS(C)(=O)=O)cc5)n4)cc3)cc2)CC1 | Tyrosine-protein kinase ABL1, phosphorylated (ABL1, Homo sapiens, UniProt P00519) | binding, competition with immobilised ligand | 1 µM | remaining binding | 30% |
| C1=C/COCc2cc(ccc2OCCN2CCCC2)Nc2nccc(n2)-c2cccc(c2)COC/1 | ABL1 F317L | binding | 0.1 µM | remaining binding | 58% |
| COc1ccc2oc(-c3ccc4nc(N)oc4c3)c/c(=N\c3ccccc3NC(=O)CCN)c2c1 | Tyrosine-protein kinase ABL1 (ABL1, Homo sapiens, UniProt P00519, T315I) | cell-free assay | 1 µM | remaining signal | 103% |
| N#Cc1ccc(NC(=O)Nc2ccccc2)cc1 | Tyrosine-protein kinase ABL1, phosphorylated (ABL1, Homo sapiens, UniProt P00519, T315I) | cell-free assay, competition with immobilised ligand | 25 µM | remaining binding | 100% |
| C=CC(=O)N1CCC([C@@H]2CCNc3c(C(N)=O)c(-c4ccc(Oc5ccccc5)cc4)nn32)CC1 | Tyrosine-protein kinase ABL1, non-phosphorylated (ABL1, Homo sapiens, UniProt P00519, H396P) | enzyme activity, inhibitor | 1 µM | inhibition | 5% |
| CCCCC(=O)Nc1ccc(-c2ccc3ncn(CCC)c(=O)c3c2)cn1 | Tyrosine-protein kinase ABL1, phosphorylated (ABL1, Homo sapiens, UniProt P00519, F317L) | binding, competition with immobilised ligand | 0.5 µM | remaining binding | 97% |
| Cc1ccc(NC(=O)c2ccnc(C(F)(F)F)c2)cc1-c1cc(OCCO)nc(N2CCOCC2)c1 | ABL1 F317L | binding | 1 µM | remaining binding | 84% |
| CC#CC(=O)N1CCC[C@H]1c1nc(-c2ccc(C(=O)Nc3ccccn3)cc2)c2c(N)nccn12 | Tyrosine-protein kinase ABL1, phosphorylated (ABL1, Homo sapiens, UniProt P00519, Y253F) | enzyme activity, inhibitor | 1 µM | inhibition | 22% |
